# Laboratory results: ChEMBL document CHEMBL4622984, “Structure-Based Design of a Bromodomain and Extraterminal Domain (BET) Inhibitor Selective for the N-Terminal Bromodomains That Retains an Anti-inflammatory and Antiproliferative Phenotype” (J Med Chem, 2020)
# Experiments:
# [1] = molecular target: Bromodomain-containing protein 4 (Homo sapiens, UniProt O60885, Y97A); test: Displacement of Alexa Fluor 647 labelled I-BET762 from N-terminal His6-tagged human BRD4 BD2 (1 to 477 residues)/BD1 Y97A mutant expressed in Escherichia coli after 1 hr by TR-FRET assay
# [2] = molecular target: Bromodomain-containing protein 4 (Homo sapiens, UniProt O60885, Y390A); test: Displacement of Alexa Fluor 647 labelled I-BET762 from N-terminal His6-tagged human BRD4 BD1 (1 to 477 residues)/BD2 Y390A mutant expressed in Escherichia coli after 1 hr by TR-FRET assay
# PBMC [3] = test: Antiinflammatory activity in human PBMC assessed as reduction in LPS-induced IL-6 production incubated for 18 to 24 hrs by mesoscale assay; assay type: functional, cell-based
# PBMC [4] = test: Antiinflammatory activity in human PBMC assessed as reduction in LPS-induced MCP1 production incubated for 18 to 24 hrs by mesoscale assay; assay type: functional, cell-based
# Blood [5] = test: Antiinflammatory activity in human whole blood assessed as reduction in LPS-induced IL-6 production preincubated for 30 mins followed by LPS challenge and measured after overnight incubation by mesoscale assay; assay type: functional, tissue-based
# MV4-11 = test: Growth inhibition of human MV4-11 cells incubated for 72 hrs by Cell-titre glo assay; assay type: functional, cell-based; details: MV4-11, 72 h
# Blood [6] = test: Antiinflammatory activity in human whole blood assessed as reduction in LPS-induced MCP1 production preincubated for 30 mins followed by LPS challenge and measured after overnight incubation by mesoscale assay; assay type: functional, tissue-based
# [7] = molecular target: Bromodomain-containing protein 3 (Homo sapiens, UniProt Q15059, Y73A); test: Displacement of Alexa Fluor 647 labelled I-BET762 from N-terminal His6-tagged human BRD3 BD2 (1 to 435 residues)/BD1 Y73A mutant expressed in Escherichia coli after 1 hr by TR-FRET assay
# Chain of Bromodomain-containing protein 3 (Homo sapiens, UniProt Q15059, Y73A) (Q15059 2-726 Y73A limits assumed): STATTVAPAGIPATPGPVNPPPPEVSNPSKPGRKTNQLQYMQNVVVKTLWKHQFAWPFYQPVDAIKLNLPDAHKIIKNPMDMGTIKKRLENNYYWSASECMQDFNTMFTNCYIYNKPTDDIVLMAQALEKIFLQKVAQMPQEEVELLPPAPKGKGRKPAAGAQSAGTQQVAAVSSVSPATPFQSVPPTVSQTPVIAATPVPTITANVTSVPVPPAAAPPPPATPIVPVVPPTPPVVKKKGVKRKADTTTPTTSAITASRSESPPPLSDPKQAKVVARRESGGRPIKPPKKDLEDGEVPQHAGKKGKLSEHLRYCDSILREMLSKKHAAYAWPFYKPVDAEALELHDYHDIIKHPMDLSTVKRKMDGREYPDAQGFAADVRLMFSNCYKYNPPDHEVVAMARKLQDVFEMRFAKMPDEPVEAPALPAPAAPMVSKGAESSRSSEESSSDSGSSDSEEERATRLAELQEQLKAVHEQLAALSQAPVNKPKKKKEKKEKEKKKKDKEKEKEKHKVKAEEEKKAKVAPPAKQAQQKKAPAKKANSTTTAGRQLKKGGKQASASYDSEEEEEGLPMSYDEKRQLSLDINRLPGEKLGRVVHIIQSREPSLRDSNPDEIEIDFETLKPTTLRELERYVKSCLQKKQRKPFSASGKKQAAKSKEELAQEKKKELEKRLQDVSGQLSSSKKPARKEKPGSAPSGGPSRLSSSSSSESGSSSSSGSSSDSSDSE
# Procedure, shortened: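 Single-mutant tandem bromodomain constructs (Tyr→Ala in the other domain), N-terminal 6His, expressed in E. coli. Compounds were titrated from 10 mM DMSO stocks. Protein at 10 nM in 50 mM HEPES, 50 mM NaCl, 1 mM CHAPS, pH 7.4 with Alexa Fluor 647–I-BET762 tracer at 50 nM (200 nM for BRDT Y66A). Plates were equilibrated 1 h at rt in the dark, then 1.5 nM Eu-anti-6His was added.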
# [8] = molecular target: Bromodomain-containing protein 2 (Homo sapiens, UniProt P25440, Y113A); test: Displacement of Alexa Fluor 647 labelled I-BET762 from N-terminal His6-tagged human BRD2 BD2 (1 to 473 residues)/BD1 Y113A mutant expressed in Escherichia coli after 1 hr by TR-FRET assay
# Chain of Bromodomain-containing protein 2 (Homo sapiens, UniProt P25440, Y113A) (P25440 whole entry Y113A, the tested form may be a part): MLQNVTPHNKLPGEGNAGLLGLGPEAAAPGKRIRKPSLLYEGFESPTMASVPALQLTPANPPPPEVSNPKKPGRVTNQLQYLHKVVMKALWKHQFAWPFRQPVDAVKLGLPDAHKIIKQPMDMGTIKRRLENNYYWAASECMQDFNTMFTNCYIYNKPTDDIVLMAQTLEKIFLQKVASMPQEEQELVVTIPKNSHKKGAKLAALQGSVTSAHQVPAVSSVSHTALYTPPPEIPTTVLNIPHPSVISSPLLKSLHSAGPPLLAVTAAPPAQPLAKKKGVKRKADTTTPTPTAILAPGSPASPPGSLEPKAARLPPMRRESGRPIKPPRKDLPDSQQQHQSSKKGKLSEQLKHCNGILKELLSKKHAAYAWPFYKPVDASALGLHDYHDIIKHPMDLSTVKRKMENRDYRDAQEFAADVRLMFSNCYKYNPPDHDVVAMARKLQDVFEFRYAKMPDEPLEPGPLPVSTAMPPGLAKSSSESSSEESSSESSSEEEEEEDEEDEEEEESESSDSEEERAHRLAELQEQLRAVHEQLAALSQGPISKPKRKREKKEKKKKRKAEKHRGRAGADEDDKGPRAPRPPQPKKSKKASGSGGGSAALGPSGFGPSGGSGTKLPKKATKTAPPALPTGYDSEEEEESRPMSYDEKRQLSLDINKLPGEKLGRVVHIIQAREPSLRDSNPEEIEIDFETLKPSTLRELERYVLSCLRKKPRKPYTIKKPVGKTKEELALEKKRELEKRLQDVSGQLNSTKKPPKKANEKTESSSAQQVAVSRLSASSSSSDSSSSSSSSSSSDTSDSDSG
# [9] = molecular target: Bromodomain-containing protein 2 (Homo sapiens, UniProt P25440, Y386A); test: Displacement of Alexa Fluor 647 labelled I-BET762 from N-terminal His6-tagged human BRD2 BD1 (1 to 473 residues)/BD2 Y386A mutant expressed in Escherichia coli after 1 hr by TR-FRET assay
# Chain of Bromodomain-containing protein 2 (Homo sapiens, UniProt P25440, Y386A) (P25440 whole entry Y386A, the tested form may be a part): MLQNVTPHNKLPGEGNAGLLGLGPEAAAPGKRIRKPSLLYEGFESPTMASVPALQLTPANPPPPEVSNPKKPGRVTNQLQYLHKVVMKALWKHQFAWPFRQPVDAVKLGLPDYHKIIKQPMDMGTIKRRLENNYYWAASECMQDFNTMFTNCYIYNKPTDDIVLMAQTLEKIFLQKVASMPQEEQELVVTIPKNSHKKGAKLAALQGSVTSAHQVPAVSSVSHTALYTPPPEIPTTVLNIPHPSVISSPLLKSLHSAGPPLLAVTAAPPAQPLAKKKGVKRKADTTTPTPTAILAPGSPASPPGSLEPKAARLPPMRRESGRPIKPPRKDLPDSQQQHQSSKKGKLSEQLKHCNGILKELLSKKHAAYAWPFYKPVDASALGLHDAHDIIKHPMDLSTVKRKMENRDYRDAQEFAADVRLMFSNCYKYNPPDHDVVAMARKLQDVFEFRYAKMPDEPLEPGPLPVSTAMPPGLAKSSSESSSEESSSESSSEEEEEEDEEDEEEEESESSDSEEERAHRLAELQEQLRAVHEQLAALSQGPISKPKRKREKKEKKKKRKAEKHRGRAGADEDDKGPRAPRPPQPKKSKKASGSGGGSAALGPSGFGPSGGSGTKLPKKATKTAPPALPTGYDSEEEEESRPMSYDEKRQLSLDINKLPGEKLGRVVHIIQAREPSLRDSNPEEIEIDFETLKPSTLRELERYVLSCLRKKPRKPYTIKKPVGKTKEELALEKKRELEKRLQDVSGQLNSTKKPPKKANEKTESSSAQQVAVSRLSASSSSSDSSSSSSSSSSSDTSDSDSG
# [10] = Cmax in CD1 mouse at 10 mg/kg, ip measured up to 12 hrs by reverse-phase LC-MS/MS analysis; assay type: ADME, organism-based; design: dose 10 mg/kg, route intraperitoneal; details: in vivo
# Procedure, shortened: (§1)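 Three male CD1 mice (30–33 g) given a single ip dose of 10 mg/kg, formulated at 2 mg/mL in 10% Kleptose in saline at pH 5 and dosed at 5 mL/kg. Serial tail-vein blood (ca. 20 µL) was taken up to 12 h, with a terminal cardiac sample at 24 h. Blood was diluted 1:1 with water, extracted by acetonitrile protein precipitation with internal standard, and quantified by reverse-phase LC-MS/MS (positive ion) against standards in control blood. Values are mean of n = 3.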
# [11] = Tmax in CD1 mouse at 10 mg/kg, ip measured up to 12 hrs by reverse-phase LC-MS/MS analysis; assay type: ADME, organism-based; details: in vivo; procedure, shortened: as §1
# [12] = Elimination half life in CD1 mouse at 10 mg/kg, ip measured up to 7 hrs by reverse-phase LC-MS/MS analysis; assay type: ADME, organism-based; details: in vivo, read-out: beta t1/2 (converted); procedure, shortened: as §1
# [13] = Terminal half life in CD1 mouse at 10 mg/kg, ip measured after 7 to 24 hrs by reverse-phase LC-MS/MS analysis; assay type: ADME, organism-based; details: in vivo, read-out: beta t1/2 (converted); procedure, shortened: as §1
# [14] = AUCinfinity in CD1 mouse at 10 mg/kg, ip measured up to 12 hrs by reverse-phase LC-MS/MS analysis; assay type: ADME, organism-based; design: dose 10 mg/kg, time infinity, route intraperitoneal; details: in vivo; procedure, shortened: as §1
# [15] = Unbound fraction in CD1 mouse blood at 200 to 1000 ng/ml incubated for 4 hrs by LC-MS/MS-based rapid equilibrium dialysis method; assay type: ADME, tissue-based
# [16] = molecular target: T1, Bromodomain-containing protein 3 (Homo sapiens, UniProt Q15059); test: Binding affinity to BRD3 BD1 (unknown origin) by isothermal titration calorimetric method
# T1 sequence (Q15059 whole entry): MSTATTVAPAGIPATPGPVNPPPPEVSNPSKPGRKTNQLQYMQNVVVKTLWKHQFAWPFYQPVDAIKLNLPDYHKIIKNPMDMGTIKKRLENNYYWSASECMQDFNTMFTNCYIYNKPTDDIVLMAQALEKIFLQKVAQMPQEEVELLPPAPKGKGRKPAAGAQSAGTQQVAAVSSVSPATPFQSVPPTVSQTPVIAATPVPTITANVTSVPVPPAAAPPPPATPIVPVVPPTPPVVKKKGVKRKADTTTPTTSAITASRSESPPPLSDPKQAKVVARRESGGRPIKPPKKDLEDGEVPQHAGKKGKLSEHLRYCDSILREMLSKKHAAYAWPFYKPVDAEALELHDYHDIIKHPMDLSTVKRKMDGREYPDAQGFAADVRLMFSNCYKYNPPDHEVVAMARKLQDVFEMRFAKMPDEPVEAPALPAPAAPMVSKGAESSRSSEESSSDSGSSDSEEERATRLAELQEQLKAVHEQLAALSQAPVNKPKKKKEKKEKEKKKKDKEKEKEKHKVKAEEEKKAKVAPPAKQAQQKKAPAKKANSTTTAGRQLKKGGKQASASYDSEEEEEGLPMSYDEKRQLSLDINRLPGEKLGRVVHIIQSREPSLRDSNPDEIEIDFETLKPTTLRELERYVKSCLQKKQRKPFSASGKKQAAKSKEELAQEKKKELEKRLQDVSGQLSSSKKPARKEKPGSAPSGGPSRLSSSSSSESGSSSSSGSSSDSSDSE
# [17] = molecular target: T2, Bromodomain-containing protein 2 (Homo sapiens, UniProt P25440); test: Binding affinity to BRD2 BD1 (unknown origin) by isothermal titration calorimetric method
# T2 sequence (P25440 whole entry): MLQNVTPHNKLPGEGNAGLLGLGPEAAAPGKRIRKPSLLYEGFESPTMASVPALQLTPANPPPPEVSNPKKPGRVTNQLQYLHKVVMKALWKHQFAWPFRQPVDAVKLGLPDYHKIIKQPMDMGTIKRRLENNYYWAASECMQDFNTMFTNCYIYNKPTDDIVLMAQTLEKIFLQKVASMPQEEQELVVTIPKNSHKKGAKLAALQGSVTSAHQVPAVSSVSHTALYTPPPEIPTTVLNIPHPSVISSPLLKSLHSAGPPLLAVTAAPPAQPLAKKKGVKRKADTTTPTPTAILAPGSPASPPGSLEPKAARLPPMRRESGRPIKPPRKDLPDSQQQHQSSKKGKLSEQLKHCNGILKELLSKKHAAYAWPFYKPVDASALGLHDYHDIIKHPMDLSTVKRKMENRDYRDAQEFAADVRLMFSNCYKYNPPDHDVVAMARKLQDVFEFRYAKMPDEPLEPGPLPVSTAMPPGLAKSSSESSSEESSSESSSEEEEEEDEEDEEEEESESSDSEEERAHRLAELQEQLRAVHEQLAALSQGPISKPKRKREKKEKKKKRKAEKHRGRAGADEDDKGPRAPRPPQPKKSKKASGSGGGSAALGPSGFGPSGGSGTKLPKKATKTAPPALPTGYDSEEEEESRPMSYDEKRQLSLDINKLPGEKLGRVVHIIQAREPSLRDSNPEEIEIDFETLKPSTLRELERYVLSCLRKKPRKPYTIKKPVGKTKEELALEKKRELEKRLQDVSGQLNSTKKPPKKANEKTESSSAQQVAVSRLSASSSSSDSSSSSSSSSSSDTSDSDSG
# [18] = molecular target: T1, Bromodomain-containing protein 3; test: Binding affinity to BRD3 BD2 (unknown origin) by isothermal titration calorimetric method
# [19] = molecular target: T2, Bromodomain-containing protein 2; test: Binding affinity to BRD2 BD2 (unknown origin) by isothermal titration calorimetric method
# [20] = molecular target: Bromodomain testis-specific protein (Homo sapiens, UniProt Q58F21, Y309A); test: Displacement of Alexa Fluor 647 labelled I-BET762 from N-terminal His6-tagged human BRDT BD1 (1 to 397 residues)/BD2 Y309A mutant expressed in Escherichia coli after 1 hr by TR-FRET assay
# [21] = molecular target: Bromodomain-containing protein 3 (Homo sapiens, UniProt Q15059, Y348A); test: Displacement of Alexa Fluor 647 labelled I-BET762 from N-terminal His6-tagged human BRD3 BD1 (1 to 435 residues)/BD2 Y348A mutant expressed in Escherichia coli after 1 hr by TR-FRET assay
# Chain of Bromodomain-containing protein 3 (Homo sapiens, UniProt Q15059, Y348A) (Q15059 2-726 Y348A limits assumed): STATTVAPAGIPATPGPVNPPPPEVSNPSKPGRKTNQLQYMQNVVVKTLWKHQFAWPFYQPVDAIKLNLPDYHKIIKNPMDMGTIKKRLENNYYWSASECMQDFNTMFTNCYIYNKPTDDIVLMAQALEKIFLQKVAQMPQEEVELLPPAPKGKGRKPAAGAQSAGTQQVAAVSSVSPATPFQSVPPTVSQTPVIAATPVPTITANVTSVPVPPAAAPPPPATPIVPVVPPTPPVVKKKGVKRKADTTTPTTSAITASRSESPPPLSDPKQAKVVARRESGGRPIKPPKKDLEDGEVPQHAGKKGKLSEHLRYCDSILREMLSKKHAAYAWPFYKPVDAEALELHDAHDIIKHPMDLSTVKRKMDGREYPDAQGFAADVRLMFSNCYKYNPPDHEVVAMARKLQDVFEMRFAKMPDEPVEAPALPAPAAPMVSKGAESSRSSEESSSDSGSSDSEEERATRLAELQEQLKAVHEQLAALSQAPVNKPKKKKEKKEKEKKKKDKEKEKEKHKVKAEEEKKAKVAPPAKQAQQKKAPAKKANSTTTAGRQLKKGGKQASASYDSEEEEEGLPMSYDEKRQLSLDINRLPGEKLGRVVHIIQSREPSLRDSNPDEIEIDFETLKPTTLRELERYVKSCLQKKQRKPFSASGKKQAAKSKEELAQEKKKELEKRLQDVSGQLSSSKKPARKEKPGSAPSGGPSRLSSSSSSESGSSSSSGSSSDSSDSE
# [22] = molecular target: Bromodomain testis-specific protein (Homo sapiens, UniProt Q58F21, Y66A); test: Displacement of Alexa Fluor 647 labelled I-BET762 from N-terminal His6-tagged human BRDT BD2 (1 to 397 residues)/BD1 Y66A mutant expressed in Escherichia coli after 1 hr by TR-FRET assay
# Homo sapiens [23] = organism: Homo sapiens; test: Selectivity index, difference between pIC50 for N-terminal His6-tagged human BRD2 BD1 (1 to 473 residues)/ BD2 Y386A mutant expressed in Escherichia coli to pIC50 for N-terminal His6-tagged human BRD2 BD2 (1 to 473 residues)/BD1 Y113A mutant expressed in Escherichia coli
# Homo sapiens [24] = organism: Homo sapiens; test: Selectivity index, difference between pIC50 for N-terminal His6-tagged human BRD3 BD1 (1 to 435 residues)/BD2 Y348A mutant expressed in Escherichia coli to pIC50 for N-terminal His6-tagged human BRD3 BD2 (1 to 435 residues)/BD1 Y73A mutant expressed in Escherichia coli
# Homo sapiens [25] = organism: Homo sapiens; test: Selectivity index, difference between pIC50 for N-terminal His6-tagged human BRDT BD1 (1 to 397 residues)/ BD2 Y309A mutant expressed in Escherichia coli to pIC50 for N-terminal His6-tagged human BRDT BD2 (1 to 397 residues)/BD1 Y66A mutant expressed in Escherichia coli
SMILES,IC50 [1] [µM],IC50 [2] [µM],other results
Cc1noc(C)c1-c1cc2ncc3c(c2cc1OCCCN)n(C(C)c1ccccn1)c(=O)n3C (stereo unspecified),15.8,0.631,
COc1ccc2c(c1)C(c1ccc(Cl)cc1)=N[C@@H](NC(=O)OCc1ccccc1)c1nnc(C)n1-2,,,IC50 (PBMC [3]): 0.316 µM; IC50 (PBMC [4]): 0.0501 µM; IC50 (Blood [5]): 1.58 µM; IC50 (MV4-11): 0.2 µM; IC50 (Blood [6]): 0.2 µM
CC(=O)NCCCOc1cc2c(cc1-c1c(C)noc1C)ncc1c2n(C(C)c2ccccn2)c(=O)n1C (stereo unspecified),3.16,0.794,
Cc1noc(C)c1-c1cc2ncc3c(c2cc1O[C@@H]1CCNC1)n([C@H](C)c1ccccn1)c(=O)n3C,50.1,1.26,
COCc1nc2cnc3cc(-c4c(C)noc4C)c(OC[C@H]4CCNC4)cc3c2n1[C@H](C)c1ccccc1 [GSK778],,,IC50 (Blood [5]): 0.251 µM; IC50 (MV4-11): 0.1 µM; IC50 [7]: 1 µM; IC50 [8]: 3.16 µM; IC50 [9]: 0.0794 µM; Cmax [10]: 2400 nM; Tmax [11]: 15 to 30 min; half-life [12]: 54 min; half-life [13]: 492 min; AUC(0-inf) [14]: 3.34 µM·h; fraction unbound at 4 h [15]: 0.08
CNCCCOc1cc2c(cc1-c1c(C)noc1C)ncc1c2n(C(C)c2ccccn2)c(=O)n1C (stereo unspecified),25.1,1,
Cc1noc(C)c1-c1cc2ncc3c(c2cc1O[C@H]1C[C@@H](N)C1)n(C(C)c1ccccn1)c(=O)n3C (stereo partly specified),10,0.251,
Cc1noc(C)c1-c1cc2ncc3c(c2cc1C(=O)O)n(C(C)c1ccccn1)c(=O)n3C (stereo unspecified),> 50.1,12.6,
CC(=O)NCCCCn1c2c(c3ccccc31)C(=O)NCC2,,,Kd [16]: 3.3 to 8.6 µM; Kd [17]: 3.3 to 8.6 µM; Kd [18]: > 300 µM; Kd [19]: > 300 µM
Cc1noc(C)c1-c1cc2ncc3c(c2cc1OCC(=O)O)n([C@H](C)c1ccccn1)c(=O)n3C,12.6,2,
COc1cc2c(cc1-c1c(C)noc1C)ncc1[nH]c(=O)n([C@H](C)c3ccccn3)c12,,,IC50 (PBMC [3]): 0.126 µM; IC50 (PBMC [4]): 0.0398 µM; IC50 (Blood [5]): 1 µM; IC50 (MV4-11): 0.1 µM; IC50 (Blood [6]): 0.2 µM; IC50 [7]: 0.0794 µM; IC50 [20]: 0.126 µM; IC50 [21]: 0.0316 µM; IC50 [22]: 1.58 µM

# Further lines, with some results ahead:
IC50 [1] [µM],IC50 [2] [µM],SMILES,other results
> 50.1,> 50.1,Cc1noc(C)c1-c1cc2ncc3c(c2cc1CC(=O)O)n(C(C)c1ccccn1)c(=O)n3C (stereo unspecified),
31.6,1.26,Cc1noc(C)c1-c1cc2ncc3c(c2cc1OCCN)n(C(C)c1ccccn1)c(=O)n3C (stereo unspecified),
39.8,0.794,Cc1noc(C)c1-c1cc2ncc3c(c2cc1OCC1CCNCC1)n(C(C)c1ccccn1)c(=O)n3C (stereo unspecified),
> 50.1,6.31,Cc1noc(C)c1-c1cc2ncc3c(c2cc1O[C@H]1CCNC1)n(C(C)c1ccccn1)c(=O)n3C (mixture of isomers),
6.31,0.501,Cc1noc(C)c1-c1cc2ncc3c(c2cc1OCCCO)n(C(C)c1ccccn1)c(=O)n3C (stereo unspecified),
25.1,0.501,Cc1noc(C)c1-c1cc2ncc3c(c2cc1OC[C@H]1CCNC1)n(C(C)c1ccccn1)c(=O)n3C (mixture of isomers),
31.6,0.794,Cc1noc(C)c1-c1cc2ncc3c(c2cc1OC[C@@H]1CCNC1)n(C(C)c1ccccn1)c(=O)n3C (mixture of isomers),
> 50.1,2,Cc1noc(C)c1-c1cc2ncc3c(c2cc1OCCN(C)C)n([C@H](C)c1ccccn1)c(=O)n3C,
> 50.1,1,Cc1noc(C)c1-c1cc2ncc3c(c2cc1OCCCN(C)C)n([C@H](C)c1ccccn1)c(=O)n3C,
0.501,0.0501,COc1cc2c(cc1-c1c(C)noc1C)ncc1c2n([C@H](C)c2ccccn2)c(=O)n1C,
0.0398,0.01,COCc1nc2cnc3cc(-c4c(C)noc4C)c(OC)cc3c2n1[C@H](C)c1ccccc1,IC50 [7]: 0.0158 µM; IC50 [8]: 0.0398 µM; IC50 [20]: 0.0251 µM; IC50 [21]: 0.01 µM; IC50 [9]: 0.0126 µM; IC50 [22]: 0.316 µM; Selectivity Index (Homo sapiens [23]): 3.2; Selectivity Index (Homo sapiens [24]): 1.6; Selectivity Index (Homo sapiens [25]): 13
3.16,0.0794,Cc1noc(C)c1-c1cc2ncc3c(c2cc1O[C@H]1C[C@H](N)C1)n(C(C)c1ccccn1)c(=O)n3C (stereo partly specified),
